Reference: ChEMBL document CHEMBL3232837, “Synthesis and evaluation of new Hsp90 inhibitors based on a 1,4,5-trisubstituted 1,2,3-triazole scaffold” (J Med Chem, 2014)
Activity calls are given as the source filed them. The calls are words filed in the database; no cut-off is given here.

Tests used:
[1] = target: Heat shock protein HSP 90-alpha (Homo sapiens, UniProt P07900); assay: Displacement of GM-FITC from full-length recombinant human Hsp90-alpha after 4 hrs by fluorescence polarization assay
[2] = system: NCI-H460; assay: Cytotoxicity against human NCI-H460 cells assessed as growth inhibition after 72 hrs by SRB assay; assay type: functional, cell-based; details: NCI-H460, 72 h
Procedure, shortened: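 NCI-H460 cells grown in RPMI-1640 with 10% heat-inactivated FBS, seeded at about 10% confluence and allowed 24 h recovery. Exposed to graded drug concentrations or solvent for 72 h. Surviving fraction measured by sulforhodamine B. IC50 is the concentration giving a 50% drop in cell number vs vehicle, from dose-response curve fitting; mean of n=4 with SD.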

[3] = target: Histone deacetylase 1 (Homo sapiens, UniProt Q13547); assay: Inhibition of human HDAC-1 using RHKK(Ac) as substrate by fluorescence assay
[4] = target: Histone deacetylase 2 (Homo sapiens, UniProt Q92769); assay: Inhibition of human HDAC-2 using RHKK(Ac) as substrate by fluorescence assay
[5] = target: Histone deacetylase 3/Nuclear receptor corepressor 2 (HDAC3/NCoR2) (Homo sapiens, UniProt O15379); assay: Inhibition of human HDAC-3/NCOR2 using RHKK(Ac) as substrate by fluorescence assay; assay type: protein-complex assay
[6] = target: Histone deacetylase 4 (Homo sapiens, UniProt P56524); assay: Inhibition of human HDAC-4 using RHKK(Ac) as substrate by fluorescence assay
[7] = target: Histone deacetylase 5 (Homo sapiens, UniProt Q9UQL6); assay: Inhibition of human HDAC-5 using RHKK(Ac) as substrate by fluorescence assay
[8] = target: T1, Protein deacetylase HDAC6 (Homo sapiens, UniProt Q9UBN7); assay: Inhibition of human HDAC-6 using RHKK(Ac) as substrate by fluorescence assay
T1 sequence (Q9UBN7 whole entry): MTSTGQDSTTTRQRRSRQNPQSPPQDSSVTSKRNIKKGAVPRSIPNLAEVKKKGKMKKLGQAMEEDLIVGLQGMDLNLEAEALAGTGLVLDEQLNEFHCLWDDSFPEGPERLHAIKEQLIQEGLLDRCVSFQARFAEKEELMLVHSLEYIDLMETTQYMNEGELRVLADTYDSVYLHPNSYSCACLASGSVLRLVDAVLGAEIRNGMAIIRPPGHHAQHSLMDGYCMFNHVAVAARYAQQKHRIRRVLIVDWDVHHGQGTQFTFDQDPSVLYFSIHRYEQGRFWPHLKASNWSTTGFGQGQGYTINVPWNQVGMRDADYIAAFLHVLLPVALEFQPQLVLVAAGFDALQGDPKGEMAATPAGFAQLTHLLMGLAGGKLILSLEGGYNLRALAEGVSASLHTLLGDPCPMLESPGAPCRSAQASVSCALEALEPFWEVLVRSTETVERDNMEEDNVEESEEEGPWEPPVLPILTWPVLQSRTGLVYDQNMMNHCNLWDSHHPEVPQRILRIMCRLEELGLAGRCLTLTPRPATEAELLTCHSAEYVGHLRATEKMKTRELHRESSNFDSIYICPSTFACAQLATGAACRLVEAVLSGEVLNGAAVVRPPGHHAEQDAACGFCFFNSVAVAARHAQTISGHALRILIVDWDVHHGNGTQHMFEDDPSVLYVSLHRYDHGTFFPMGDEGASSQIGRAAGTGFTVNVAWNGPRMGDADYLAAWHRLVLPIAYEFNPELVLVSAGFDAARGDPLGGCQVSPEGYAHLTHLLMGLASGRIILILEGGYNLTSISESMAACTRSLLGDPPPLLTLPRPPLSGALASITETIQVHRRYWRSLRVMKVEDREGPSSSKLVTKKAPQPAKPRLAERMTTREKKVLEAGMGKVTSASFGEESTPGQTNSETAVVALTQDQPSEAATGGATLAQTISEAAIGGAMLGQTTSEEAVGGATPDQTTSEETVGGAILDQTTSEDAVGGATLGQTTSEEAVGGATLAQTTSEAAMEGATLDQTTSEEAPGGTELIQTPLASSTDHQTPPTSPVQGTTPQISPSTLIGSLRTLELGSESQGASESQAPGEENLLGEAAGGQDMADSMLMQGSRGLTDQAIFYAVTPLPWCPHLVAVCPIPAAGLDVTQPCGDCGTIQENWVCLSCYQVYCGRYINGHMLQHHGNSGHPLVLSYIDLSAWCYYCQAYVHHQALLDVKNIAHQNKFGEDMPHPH

[9] = target: T2, Histone deacetylase 8 (Homo sapiens, UniProt Q9BY41); assay: Inhibition of human HDAC-8 using RHKK(Ac) as substrate by fluorescence assay
T2 sequence (Q9BY41 whole entry): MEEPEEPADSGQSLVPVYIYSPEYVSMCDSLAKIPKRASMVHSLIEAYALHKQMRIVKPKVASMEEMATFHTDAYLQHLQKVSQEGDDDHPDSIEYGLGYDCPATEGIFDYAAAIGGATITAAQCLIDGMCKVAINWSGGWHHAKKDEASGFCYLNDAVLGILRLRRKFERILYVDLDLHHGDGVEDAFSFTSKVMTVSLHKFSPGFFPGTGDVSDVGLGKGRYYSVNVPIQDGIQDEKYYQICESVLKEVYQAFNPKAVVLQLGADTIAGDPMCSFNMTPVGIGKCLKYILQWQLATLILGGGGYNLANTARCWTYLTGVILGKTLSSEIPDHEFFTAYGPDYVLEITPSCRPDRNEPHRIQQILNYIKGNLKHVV

[10] = target: T3, Polyamine deacetylase HDAC10 (Homo sapiens, UniProt Q969S8); assay: Inhibition of human HDAC-10 using RHKK(Ac) as substrate by fluorescence assay
T3 sequence (Q969S8 whole entry): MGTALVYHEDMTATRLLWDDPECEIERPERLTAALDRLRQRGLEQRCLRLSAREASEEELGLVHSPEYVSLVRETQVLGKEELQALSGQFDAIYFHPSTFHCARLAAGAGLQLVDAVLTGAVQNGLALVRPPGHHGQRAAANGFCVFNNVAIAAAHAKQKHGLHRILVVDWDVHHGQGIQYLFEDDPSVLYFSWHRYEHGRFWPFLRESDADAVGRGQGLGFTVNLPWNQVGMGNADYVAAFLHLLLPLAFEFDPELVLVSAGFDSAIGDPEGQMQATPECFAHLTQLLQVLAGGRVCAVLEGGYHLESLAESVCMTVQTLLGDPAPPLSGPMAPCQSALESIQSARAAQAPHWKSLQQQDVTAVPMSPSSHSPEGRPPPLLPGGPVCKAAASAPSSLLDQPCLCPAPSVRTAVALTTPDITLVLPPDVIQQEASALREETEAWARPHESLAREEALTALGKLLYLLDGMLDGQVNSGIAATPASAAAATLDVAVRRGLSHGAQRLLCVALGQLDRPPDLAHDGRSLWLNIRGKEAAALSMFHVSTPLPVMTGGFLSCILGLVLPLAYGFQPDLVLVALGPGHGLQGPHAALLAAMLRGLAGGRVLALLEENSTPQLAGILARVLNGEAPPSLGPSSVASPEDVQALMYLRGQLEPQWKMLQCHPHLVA

[11] = target: T4, Histone deacetylase 11 (Homo sapiens, UniProt Q96DB2); assay: Inhibition of human HDAC-11 using RHKK(Ac) as substrate by fluorescence assay
T4 sequence (Q96DB2 whole entry): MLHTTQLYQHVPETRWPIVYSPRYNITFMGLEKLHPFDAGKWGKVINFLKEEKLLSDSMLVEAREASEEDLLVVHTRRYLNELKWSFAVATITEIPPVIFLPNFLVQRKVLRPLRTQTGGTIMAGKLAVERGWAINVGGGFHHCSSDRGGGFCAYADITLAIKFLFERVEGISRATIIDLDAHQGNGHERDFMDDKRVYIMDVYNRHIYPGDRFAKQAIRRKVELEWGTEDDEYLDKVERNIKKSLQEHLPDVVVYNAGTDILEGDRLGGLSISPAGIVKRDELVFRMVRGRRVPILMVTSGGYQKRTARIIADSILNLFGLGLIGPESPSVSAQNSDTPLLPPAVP

[12] = system: NCI-H460; assay: Cell cycle arrest in human NCI-H460 cells assessed as accumulation at G2/M phase at 2 times IC50 after 24 to 72 hrs by propidium iodide staining-based FACS flow cytometric analysis; assay type: functional
[13] = system: NCI-H460; assay: Induction of apoptosis in human NCI-H460 cells assessed as cell with hypodiploid DNA content at 2 times IC50 after 24 to 72 hrs by propidium iodide staining-based FACS flow cytometric analysis; assay type: functional
[14] = system: A-431; assay: Antitumor activity against human A431 cells overexpressing EGFR xenografted in CD-1 nude mouse assessed as tumor growth inhibition at 50 mg/kg, ip administered as q5d/week for 2 weeks starting 3 days after tumor injection measured on day 5 post last dose relative to vehicle-treated control; assay type: functional, organism-based; design: dose 50 mg/kg
Procedure, shortened: (§1)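 Female athymic nude mice, 5-6 weeks old; 5 × 10^6 exponentially growing tumor cells inoculated s.c. in right flank. Treatment i.p. from day 3 after tumor injection. Tumor volume measured biweekly as d²·D/2. TVI% = 100 − (mean TV treated/mean TV control × 100), evaluated 5 days after last treatment; Mann-Whitney test vs vehicle group.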

[15] = system: GTL 16; assay: Antitumor activity against human GTL16 cells overexpressing c-Met xenografted in CD-1 nude mouse assessed as tumor growth inhibition at 50 mg/kg, ip administered as q5d/week for 2 weeks starting 3 days after tumor injection measured on day 5 post last dose relative to vehicle-treated control; assay type: functional, organism-based; design: dose 50 mg/kg; procedure, shortened: as §1
[16] = system: Mus musculus; assay: In vivo inhibition of HSP90 in human A431 cells overexpressing EGFR xenografted in CD-1 nude mouse assessed as downregulation of EGFR protein expression at 50 mg/kg, ip administered as q5d/week for 2 weeks starting 3 days after tumor injection measured at 2 hrs post last dose by Western blot analysis; assay type: functional, organism-based; design: dose 50 mg/kg; details: A-431
[17] = system: Mus musculus; assay: In vivo inhibition of HSP90 in human A431 cells overexpressing EGFR xenografted in CD-1 nude mouse assessed as downregulation of CDK4 protein expression at 50 mg/kg, ip administered as q5d/week for 2 weeks starting 3 days after tumor injection measured at 2 hrs post last dose by Western blot analysis; assay type: functional, organism-based; design: dose 50 mg/kg; details: A-431
[18] = system: Mus musculus; assay: In vivo inhibition of HSP90 in human A431 cells overexpressing EGFR xenografted in CD-1 nude mouse assessed as downregulation of AKT protein expression at 50 mg/kg, ip administered as q5d/week for 2 weeks starting 3 days after tumor injection measured at 2 hrs post last dose by Western blot analysis; assay type: functional, organism-based; design: dose 50 mg/kg; details: A-431
[19] = system: Mus musculus; assay: In vivo inhibition of HSP90 in human A431 cells overexpressing EGFR xenografted in CD-1 nude mouse assessed as induction of HSP70 protein expression at 50 mg/kg, ip administered as q5d/week for 2 weeks starting 3 days after tumor injection measured at 2 hrs post last dose by Western blot analysis; assay type: functional, organism-based; design: dose 50 mg/kg; details: A-431
[20] = system: Mus musculus; assay: In vivo inhibition of HSP90 in human GTL16 cells overexpressing c-Met xenografted in CD-1 nude mouse assessed as downregulation of c-Met protein expression at 50 mg/kg, ip administered as q5d/week for 2 weeks starting 3 days after tumor injection measured at 6 hrs post last dose by Western blot analysis; assay type: functional, organism-based; design: dose 50 mg/kg
[21] = system: Mus musculus; assay: In vivo inhibition of HSP90 in human GTL16 cells overexpressing c-Met xenografted in CD-1 nude mouse assessed as downregulation of AKT protein expression at 50 mg/kg, ip administered as q5d/week for 2 weeks starting 3 days after tumor injection measured at 6 hrs post last dose by Western blot analysis; assay type: functional, organism-based; design: dose 50 mg/kg
[22] = system: Mus musculus; assay: In vivo inhibition of HSP90 in human GTL16 cells overexpressing c-Met xenografted in CD-1 nude mouse assessed as downregulation of CDK4 protein expression at 50 mg/kg, ip administered as q5d/week for 2 weeks starting 3 days after tumor injection measured at 6 hrs post last dose by Western blot analysis; assay type: functional, organism-based; design: dose 50 mg/kg
[23] = system: Mus musculus; assay: In vivo inhibition of HSP90 in human GTL16 cells overexpressing c-Met xenografted in CD-1 nude mouse assessed as induction of HSP70 protein expression at 50 mg/kg, ip administered as q5d/week for 2 weeks starting 3 days after tumor injection measured at 6 hrs post last dose by Western blot analysis; assay type: functional, organism-based; design: dose 50 mg/kg
[24] = Metabolic stability in human plasma assessed as compound remaining at 5 uM measured at 120 mins by LC/MS analysis; assay type: ADME, cell-free
Procedure, shortened: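 Compound added to human plasma at 5 µM final and incubated at 37 °C for up to 120 min. Samples quenched in two volumes of chilled acetonitrile and centrifuged at 4 °C. Remaining compound quantified by LC/MS.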

[25] = Toxicity in ip dosed CD-1 nude mouse xenografted with human A431 cells overexpressing EGFR administered as q5d/week for 2 weeks starting 3 days after tumor injection measured on day 5 post last dose; assay type: organism-based, A-431; details: in vivo
Procedure, shortened: (§2)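 Female athymic nude mice, 5–6 weeks old, implanted s.c. in the right flank with 5 × 10^6 exponentially growing tumour cells and given i.p. doses (mg/10 mL/kg) over 2 weeks starting 3 days after implantation. Toxicity endpoints were maximum body weight loss, BWL% = 100 − [(mean BW day x / mean BW day 1) × 100], and deaths occurring before the first control death.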

[26] = Toxicity in ip dosed CD-1 nude mouse xenografted with GTL16 cells overexpressing c-Met administered as q5d/week for 2 weeks starting 3 days after tumor injection measured on day 5 post last dose; assay type: organism-based; details: in vivo; procedure, shortened: as §2

Chain of Histone deacetylase 3/Nuclear receptor corepressor 2 (HDAC3/NCoR2) (O15379 whole entry): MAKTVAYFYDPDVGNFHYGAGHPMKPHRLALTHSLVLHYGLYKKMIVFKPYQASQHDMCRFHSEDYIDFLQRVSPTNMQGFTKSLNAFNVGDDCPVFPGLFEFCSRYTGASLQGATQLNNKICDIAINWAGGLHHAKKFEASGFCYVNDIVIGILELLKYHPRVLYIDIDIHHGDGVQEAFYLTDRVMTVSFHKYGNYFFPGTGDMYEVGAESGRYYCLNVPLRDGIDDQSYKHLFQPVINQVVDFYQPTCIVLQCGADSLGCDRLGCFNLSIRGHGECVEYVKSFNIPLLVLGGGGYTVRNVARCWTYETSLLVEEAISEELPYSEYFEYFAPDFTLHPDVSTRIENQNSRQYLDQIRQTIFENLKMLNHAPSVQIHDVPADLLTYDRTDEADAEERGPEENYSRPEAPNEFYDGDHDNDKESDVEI
Chain of Histone deacetylase 3/Nuclear receptor corepressor 2 (HDAC3/NCoR2) (Q9Y618 whole entry, further chain): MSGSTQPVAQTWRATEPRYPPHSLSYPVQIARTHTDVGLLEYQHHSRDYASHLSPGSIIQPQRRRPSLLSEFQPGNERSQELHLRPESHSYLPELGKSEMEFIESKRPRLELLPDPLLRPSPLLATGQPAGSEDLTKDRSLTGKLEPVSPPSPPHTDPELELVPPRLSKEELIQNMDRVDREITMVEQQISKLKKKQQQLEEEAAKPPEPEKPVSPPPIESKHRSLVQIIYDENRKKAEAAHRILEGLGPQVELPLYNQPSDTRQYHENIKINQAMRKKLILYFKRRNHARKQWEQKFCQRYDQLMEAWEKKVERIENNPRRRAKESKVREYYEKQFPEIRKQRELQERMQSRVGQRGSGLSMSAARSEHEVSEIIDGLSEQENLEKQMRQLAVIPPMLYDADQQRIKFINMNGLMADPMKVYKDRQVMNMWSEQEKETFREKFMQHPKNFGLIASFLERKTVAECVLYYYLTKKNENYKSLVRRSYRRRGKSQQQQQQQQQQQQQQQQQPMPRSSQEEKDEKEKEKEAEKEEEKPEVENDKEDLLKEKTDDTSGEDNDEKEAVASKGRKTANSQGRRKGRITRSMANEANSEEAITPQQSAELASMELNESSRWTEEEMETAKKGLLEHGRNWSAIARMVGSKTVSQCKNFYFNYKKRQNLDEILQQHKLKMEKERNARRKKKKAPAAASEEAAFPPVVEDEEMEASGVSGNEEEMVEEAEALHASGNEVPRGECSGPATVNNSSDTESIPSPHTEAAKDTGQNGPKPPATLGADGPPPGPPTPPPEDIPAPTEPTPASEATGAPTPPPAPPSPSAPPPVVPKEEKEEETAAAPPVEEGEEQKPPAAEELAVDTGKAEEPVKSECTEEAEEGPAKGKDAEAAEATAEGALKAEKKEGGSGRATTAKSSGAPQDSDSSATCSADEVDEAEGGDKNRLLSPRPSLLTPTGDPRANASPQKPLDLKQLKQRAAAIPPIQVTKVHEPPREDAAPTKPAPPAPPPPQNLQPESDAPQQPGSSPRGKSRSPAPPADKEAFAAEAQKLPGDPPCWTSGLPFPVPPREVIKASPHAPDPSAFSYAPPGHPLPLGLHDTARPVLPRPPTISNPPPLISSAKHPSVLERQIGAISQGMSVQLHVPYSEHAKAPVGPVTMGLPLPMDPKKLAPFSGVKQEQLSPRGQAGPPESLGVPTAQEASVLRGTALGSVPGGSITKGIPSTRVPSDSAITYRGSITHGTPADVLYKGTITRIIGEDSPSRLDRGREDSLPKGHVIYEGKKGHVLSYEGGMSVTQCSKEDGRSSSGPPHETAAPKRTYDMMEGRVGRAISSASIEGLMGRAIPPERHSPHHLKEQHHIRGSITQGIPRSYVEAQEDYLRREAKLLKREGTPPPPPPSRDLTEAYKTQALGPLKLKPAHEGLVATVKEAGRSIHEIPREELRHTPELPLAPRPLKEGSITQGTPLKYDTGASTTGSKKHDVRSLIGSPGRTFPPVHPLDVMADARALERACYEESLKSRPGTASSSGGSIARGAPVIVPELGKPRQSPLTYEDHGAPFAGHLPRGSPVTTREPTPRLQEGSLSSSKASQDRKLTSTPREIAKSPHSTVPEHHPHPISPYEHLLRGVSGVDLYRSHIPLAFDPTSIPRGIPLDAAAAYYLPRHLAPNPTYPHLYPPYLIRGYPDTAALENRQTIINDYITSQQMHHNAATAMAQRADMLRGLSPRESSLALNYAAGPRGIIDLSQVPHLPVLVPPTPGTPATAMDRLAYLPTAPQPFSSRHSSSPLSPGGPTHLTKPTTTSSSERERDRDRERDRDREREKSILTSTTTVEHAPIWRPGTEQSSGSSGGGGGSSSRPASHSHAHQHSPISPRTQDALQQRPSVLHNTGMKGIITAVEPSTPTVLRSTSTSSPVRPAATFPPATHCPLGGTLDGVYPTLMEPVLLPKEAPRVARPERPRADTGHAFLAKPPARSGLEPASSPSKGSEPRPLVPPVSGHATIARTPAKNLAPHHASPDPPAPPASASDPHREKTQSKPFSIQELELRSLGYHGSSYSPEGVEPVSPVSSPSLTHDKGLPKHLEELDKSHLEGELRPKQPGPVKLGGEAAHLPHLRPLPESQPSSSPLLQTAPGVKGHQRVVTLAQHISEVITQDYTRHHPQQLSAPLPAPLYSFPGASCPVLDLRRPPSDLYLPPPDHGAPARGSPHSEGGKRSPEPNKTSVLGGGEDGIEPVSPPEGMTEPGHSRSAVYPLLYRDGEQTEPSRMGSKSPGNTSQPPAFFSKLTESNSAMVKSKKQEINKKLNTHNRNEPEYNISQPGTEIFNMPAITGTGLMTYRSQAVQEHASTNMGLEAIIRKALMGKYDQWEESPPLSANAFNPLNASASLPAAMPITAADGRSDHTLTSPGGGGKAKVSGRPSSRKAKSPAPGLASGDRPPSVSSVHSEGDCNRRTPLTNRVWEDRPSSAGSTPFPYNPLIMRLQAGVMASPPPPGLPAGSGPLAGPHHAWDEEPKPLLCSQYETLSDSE
Chain of Histone deacetylase 1 (Q13547 whole entry): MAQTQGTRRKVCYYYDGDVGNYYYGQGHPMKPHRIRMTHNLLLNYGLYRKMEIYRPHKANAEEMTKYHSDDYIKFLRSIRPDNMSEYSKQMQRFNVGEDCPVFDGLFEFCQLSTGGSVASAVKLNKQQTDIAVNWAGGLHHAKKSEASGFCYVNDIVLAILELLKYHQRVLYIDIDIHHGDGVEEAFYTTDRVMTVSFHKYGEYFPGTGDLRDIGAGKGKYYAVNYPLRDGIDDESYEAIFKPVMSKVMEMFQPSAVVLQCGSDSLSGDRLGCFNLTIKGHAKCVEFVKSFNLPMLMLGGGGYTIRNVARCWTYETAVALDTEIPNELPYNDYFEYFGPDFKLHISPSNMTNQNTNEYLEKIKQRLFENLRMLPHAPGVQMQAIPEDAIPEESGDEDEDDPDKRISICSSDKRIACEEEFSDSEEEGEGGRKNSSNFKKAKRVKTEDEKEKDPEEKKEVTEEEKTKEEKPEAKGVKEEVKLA
Chain of Histone deacetylase 2 (Q92769 whole entry): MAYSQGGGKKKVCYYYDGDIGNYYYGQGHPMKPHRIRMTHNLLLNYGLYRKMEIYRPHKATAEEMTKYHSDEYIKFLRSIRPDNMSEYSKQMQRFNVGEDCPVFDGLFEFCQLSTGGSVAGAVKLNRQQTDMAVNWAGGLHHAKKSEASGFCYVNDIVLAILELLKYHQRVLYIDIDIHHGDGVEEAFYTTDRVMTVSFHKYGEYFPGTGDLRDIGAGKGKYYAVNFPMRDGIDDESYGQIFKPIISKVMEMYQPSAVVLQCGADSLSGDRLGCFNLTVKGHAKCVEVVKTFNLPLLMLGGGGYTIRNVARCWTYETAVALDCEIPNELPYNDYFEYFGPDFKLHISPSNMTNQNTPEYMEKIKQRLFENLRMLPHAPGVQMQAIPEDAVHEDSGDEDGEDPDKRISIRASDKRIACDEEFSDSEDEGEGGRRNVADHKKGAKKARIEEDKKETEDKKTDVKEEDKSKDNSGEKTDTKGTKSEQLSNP
Chain of Histone deacetylase 4 (P56524 whole entry): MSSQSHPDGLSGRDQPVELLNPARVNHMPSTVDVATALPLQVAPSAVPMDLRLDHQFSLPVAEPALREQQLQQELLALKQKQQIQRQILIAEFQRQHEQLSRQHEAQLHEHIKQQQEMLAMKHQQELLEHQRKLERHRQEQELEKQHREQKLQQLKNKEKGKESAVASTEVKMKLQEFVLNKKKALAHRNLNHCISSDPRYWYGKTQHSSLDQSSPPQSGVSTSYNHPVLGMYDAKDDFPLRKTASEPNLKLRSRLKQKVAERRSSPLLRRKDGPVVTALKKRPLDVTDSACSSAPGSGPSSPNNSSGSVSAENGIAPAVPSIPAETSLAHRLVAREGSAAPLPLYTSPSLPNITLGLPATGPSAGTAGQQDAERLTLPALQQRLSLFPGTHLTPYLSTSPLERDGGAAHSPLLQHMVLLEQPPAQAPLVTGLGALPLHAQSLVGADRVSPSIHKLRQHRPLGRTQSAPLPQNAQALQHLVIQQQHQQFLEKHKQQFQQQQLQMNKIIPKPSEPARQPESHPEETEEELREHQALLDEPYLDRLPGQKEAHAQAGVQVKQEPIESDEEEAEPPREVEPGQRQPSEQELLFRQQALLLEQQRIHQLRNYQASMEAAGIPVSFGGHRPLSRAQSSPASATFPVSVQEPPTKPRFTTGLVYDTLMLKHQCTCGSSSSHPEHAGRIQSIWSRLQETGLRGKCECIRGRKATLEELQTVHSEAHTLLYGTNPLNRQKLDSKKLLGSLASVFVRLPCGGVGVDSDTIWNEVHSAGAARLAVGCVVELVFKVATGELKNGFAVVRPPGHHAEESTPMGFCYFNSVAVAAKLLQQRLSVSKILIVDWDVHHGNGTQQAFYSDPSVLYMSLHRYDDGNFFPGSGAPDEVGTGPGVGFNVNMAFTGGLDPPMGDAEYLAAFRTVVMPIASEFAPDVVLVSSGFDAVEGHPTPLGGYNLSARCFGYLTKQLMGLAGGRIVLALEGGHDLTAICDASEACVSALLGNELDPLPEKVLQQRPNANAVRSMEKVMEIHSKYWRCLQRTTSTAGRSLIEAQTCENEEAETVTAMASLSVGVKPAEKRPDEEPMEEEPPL

SMILES: CC(C)c1cc(-n2nnc(C(=O)NCCCCCCC(=O)NO)c2-c2ccc(CN3CCOCC3)cc2)c(O)cc1O
- IC50 [1]: 0.031 µM
- IC50 [2]: > 1 µM
- IC50 [3]: 3.1 µM
- IC50 [4]: 5.61 µM
- IC50 [5]: 2.79 µM
- IC50 [6]: 71.5 µM
- IC50 [7]: 1.91 µM
- IC50 [8]: 0.012 µM
- IC50 [9]: 0.717 µM
- IC50 [10]: 3.22 µM
- IC50 [11]: 1.77 µM

SMILES: CCNC(=O)c1noc(-c2cc(C(C)C)c(O)cc2O)c1-c1ccc(CN2CCOCC2)cc1 [LUMINESPIB]
- Activity [12]: Active
- Activity [13]: Active
- TGI [14]: Active
- TGI [15]: Active
- inhibition [16]: Active
- inhibition [17]: Active
- inhibition [18]: Active
- inhibition [19]: Active
- inhibition [20]: Active
- inhibition [21]: Active
- inhibition [22]: Active
- inhibition [23]: Active
- remaining at 2 h, 5 µM [24]: 56%
- MTD at 2 weeks [25]: 50 mg/kg
- MTD at 2 weeks [26]: 50 mg/kg
